Results on 7 molecules are retold here after ChEMBL document CHEMBL4602689, “Absolute Configuration and Antibiotic Activity of Piceamycin” (J Nat Prod, 2020).

Activity calls are given as the source filed them. The rule behind the calls is not given here.

The subject of experiment [1] is SNU-638. The experiment in a line: Antiproliferative activity against human SNU638 cells assessed as reduction in cell viability by sulforhodamine B assay. In kind it is functional, cell-based. The procedure, abridged:
(§1)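 Cells kept in RPMI 1640 with 10% heat-inactivated FBS plus penicillin, streptomycin and amphotericin B, at 37 °C and 5% CO₂. Cells seeded in 96-well plates and treated for the indicated times; zero-day controls read after 30 min. Fixed, stained with 0.4% SRB in 1% acetic acid, dye dissolved in 10 mM Tris pH 10.0, A515 read. IC50 by nonlinear regression.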

For experiment [2], the system named is Escherichia coli. The experiment in a line: Antibacterial activity against Escherichia coli ATCC 25922 assessed as reduction in microbial growth after 24 hrs by two-fold serial dilution method. The experiment is classed as functional. Conditions: ATCC 25922, 24 h. The essentials: (§2)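 Strains grown overnight in Mueller–Hinton broth at 37 °C, centrifuged and washed twice in sterile water. DMSO stocks were 2-fold serially diluted in MHB (128 to 0.015 μg/mL). Final inoculum was 5 × 10⁴ cfu/mL, incubated 24 h at 37 °C. MIC is the lowest concentration inhibiting growth. Controls were ampicillin, tetracycline, streptomycin and DMSO.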

Experiment [3] relates to Aspergillus fumigatus. The experiment in a line: Growth inhibition of Aspergillus fumigatus HIC 6094. In kind it is functional, organism-based.
The subject of experiment [4] is A549. The experiment in a line: Antiproliferative activity against human A549 cells assessed as reduction in cell viability by sulforhodamine B assay. In kind it is functional, cell-based. The essentials: as §1
The test system of experiment [5] is Bacillus thuringiensis. The experiment in a line: Antibacterial activity against Bacillus thuringiensis KACC 10168 assessed as reduction in microbial growth after 24 hrs by two-fold serial dilution method. In kind it is functional. As to conditions: KACC 10168, 24 h. The procedure, abridged:
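Bacteria grown overnight in tryptic soy broth at 28 °C, centrifuged and washed twice in sterile water. Compounds in DMSO were serially diluted 2-fold in TSB from 128 to 0.015 μg/mL. Final inoculum was 5 × 10⁴ cfu/mL, incubated 24 h at 28 °C. MIC taken as the lowest concentration inhibiting growth. Controls were ampicillin, tetracycline, streptomycin and DMSO.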

The subject of experiment [6] is Trichophyton mentagrophytes. In words: Growth inhibition of Trichophyton mentagrophytes IFM 40996. The experiment is classed as functional, organism-based.
In experiment [7] the test system is Enterococcus faecalis. The experiment in a line: Antibacterial activity against Enterococcus faecalis ATCC 19433 assessed as reduction in microbial growth after 24 hrs by two-fold serial dilution method. The experiment is classed as functional. As to conditions: ATCC 19433, 24 h. The procedure, abridged: as §2
In experiment [8] the test system is HCT-116. The experiment in a line: Antiproliferative activity against human HCT116 cells assessed as reduction in cell viability by sulforhodamine B assay. In kind it is functional, cell-based. The procedure, abridged:
as §1

Experiment [9] concerns Klebsiella pneumoniae. In words: Antibacterial activity against Klebsiella pneumoniae ATCC 10031 assessed as reduction in microbial growth after 24 hrs by two-fold serial dilution method. The experiment is classed as functional. As to conditions: ATCC 10031, 24 h. The procedure, abridged: as §2
The test system of experiment [10] is Enterococcus faecium. The experiment in a line: Antibacterial activity against Enterococcus faecium ATCC 19434 assessed as reduction in microbial growth after 24 hrs by two-fold serial dilution method. As to conditions: ATCC 19434, 24 h. In kind it is functional. The procedure, abridged:
as §2

In experiment [11] the test system is K562. In words: Antiproliferative activity against human K562 cells assessed as reduction in cell viability by sulforhodamine B assay. In kind it is functional, cell-based. The essentials:
as §1

The subject of experiment [12] is Staphylococcus aureus. In words: Antibacterial activity against Staphylococcus aureus ATCC 25923 assessed as reduction in microbial growth after 24 hrs by two-fold serial dilution method. The experiment is classed as functional. As to conditions: ATCC 25923, 24 h. The procedure, abridged: as §2
Experiment [13] deals with Trichophyton rubrum. The experiment in a line: Growth inhibition of Trichophyton rubrum NBRC 9185. In kind it is functional, organism-based.
Experiment [14] concerns SK-HEP1. In words: Antiproliferative activity against human SKHEP1 cells assessed as reduction in cell viability by sulforhodamine B assay. In kind it is functional, cell-based. The essentials:
(§3)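 Cells kept in DMEM with 10% heat-inactivated FBS plus penicillin, streptomycin and amphotericin B, at 37 °C and 5% CO₂. SRB assay: cells seeded in 96-well plates and treated for the indicated times, with 30-min zero-day controls. Fixed, stained with 0.4% SRB in 1% acetic acid, solubilized in 10 mM Tris pH 10.0, absorbance at 515 nm. IC50 by nonlinear regression.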

In experiment [15] the test system is Candida albicans. In words: Growth inhibition of Candida albicans ATCC 10231. In kind it is functional, organism-based.
Experiment [16] deals with Proteus hauseri. In words: Antibacterial activity against Proteus hauseri NBRC 3851 assessed as reduction in microbial growth after 24 hrs by two-fold serial dilution method. In kind it is functional. Conditions: NBRC 3851, 24 h. The procedure, abridged:
as §2

Experiment [17] has as its system MDA-MB-231. In words: Antiproliferative activity against human MDA-MB-231 cells assessed as reduction in cell viability by sulforhodamine B assay. The experiment is classed as functional, cell-based. The essentials:
as §3

The test system of experiment [18] is Salmonella enterica. In words: Antibacterial activity against Salmonella enterica ATCC 14028 assessed as reduction in microbial growth after 24 hrs by two-fold serial dilution method. The experiment is classed as functional. Conditions: ATCC 14028, 24 h. The procedure, abridged: as §2

With `C[C@@H]1\C=C/C=C/C=C\C=C\C=C\C(=O)C2=C(O)C(=O)C[C@@]2(C)/C=C/C=C\C=C/C(=O)NC1`, the IC50 in experiment [1] was found to be 380 nM; in experiment [4] it was 280 nM; in experiment [8] it was 220 nM; in experiment [11], 740 nM; in [14], 320 nM; in experiment [17], 660 nM. Further, the MIC in experiment [2] is more than 130 µg/mL; in experiment [5] it was 3.2 µg/mL; in [7], 32 µg/mL; in [9], more than 130 µg/mL; in experiment [10] it was 5.3 µg/mL; in experiment [12], 0.025 µg/mL. For the same molecule, the MIC in experiment [16] amounted to 0.025 µg/mL; in [18], 0.083 µg/mL. The “growth inhibition (GI)” value in [3], in experiment [6], in experiment [13] and in experiment [15] was “inactive” each time.
Regarding `CC1(C)S[C@@H]2[C@H](NC(=O)[C@H](N)c3ccccc3)C(=O)N2[C@H]1C(=O)O` [AMPICILLIN], the minimal inhibitory concentration (MIC) in [2] is 16 µg/mL; in experiment [7], 0.5 µg/mL; in experiment [9] it was more than 130 µg/mL; in experiment [10] it was 1 µg/mL; in [12], 0.17 µg/mL; in [16], 0.03 µg/mL. Also, in experiment [18], the MIC amounted to 0.25 µg/mL.
As for `CN(C)[C@@H]1C(O)=C(C(N)=O)C(=O)[C@@]2(O)C(O)=C3C(=O)c4c(O)cccc4[C@@](C)(O)[C@H]3C[C@@H]12` [TETRACYCLINE], the minimum inhibitory concentration (MIC) in [9] is 0.44 µg/mL.
`CC1=C\C[C@@H](O)CC(=O)/C=C/C=C/C=C\C=C\C=C/[C@@H](C)CNC(=O)\C=C/C=C/C=C/1`: the “growth inhibition (GI)” value in experiment [3], in experiment [6], in experiment [13] and in experiment [15] was “inactive” each time.
Regarding `COc1cc([C@@H]2c3cc4c(cc3[C@@H](O[C@@H]3O[C@@H]5CO[C@@H](C)O[C@H]5[C@H](O)[C@H]3O)[C@H]3COC(=O)[C@H]23)OCO4)cc(OC)c1O` [ETOPOSIDE], the half-inhibitory concentration (IC50) came to 520 nM in [1]; 600 nM in [4]; 1360 nM in [8]; 980 nM in [11]; 380 nM in experiment [14]; 3320 nM in experiment [17].
Turning to `CC1=C/C[C@@H](O)CC(=O)/C=C/C=C/C=C\C=C\C=C/[C@@H](C)CNC(=O)\C=C/C=C\C=C\1`, the half-maximal inhibitory concentration (IC50) was found to be 850 nM in [1]; 780 nM in experiment [4]; 1010 nM in experiment [8]; 960 nM in experiment [11]; 1870 nM in experiment [14]; 1000 nM in experiment [17]. In addition, the MIC is more than 130 µg/mL in [2]; 380 µg/mL in experiment [5]; more than 130 µg/mL in experiment [7]; more than 130 µg/mL in experiment [9]; 130 µg/mL in experiment [10]; more than 130 µg/mL in [12]. Further, the MIC in [16] and in experiment [18] was 130 µg/mL throughout.
For `CN[C@@H]1[C@H](O[C@H]2[C@H](O[C@H]3[C@H](O)[C@@H](O)[C@H](N=C(N)N)[C@@H](O)[C@@H]3N=C(N)N)O[C@@H](C)[C@]2(O)C=O)O[C@@H](CO)[C@H](O)[C@H]1O` [STREPTOMYCIN], the MIC in experiment [5] came to 130 µg/mL.
